Legend:
dogs = assay: Preclinical dog cardiovascular study; assay type: in vivo; details: any dose
NMDA receptor = assay: In vitro binding affinity, NMDA receptor; details: read-out: Ki, NMDA receptor; preclinical in vitro panel
healthy male subjects [1] = assay: NeuroCart adaptive tracking; assay type: in vivo, human; details: 12-hour post-dose period
Outline: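 Fasted healthy men received a single dose or placebo capsule. Testing was done in a quiet, dim room, one subject at a time, after training at screening. Runs were twice pre-dose and at 0.5–10 h post-dose. The read-out was mean circle speed as % of maximum over 3.5 min. Change from baseline over 12 h was analysed by MMRM against pooled placebo, with baseline as covariate.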

[2] = Pharmacokinetics, first-in-human single ascending dose study; assay type: in vivo; details: n = 8
Outline: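 Healthy men received a single fasted dose of 3–200 mg, with 8 on active drug per cohort. Plasma was sampled pre-dose and at 0.25–36 h. Drug was quantified by validated LC–MS/MS (LLOQ 1.00 ng/mL). Cmax, tmax, t1/2, AUClast and AUC∞ were calculated by noncompartmental analysis using actual elapsed sampling times.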

[3] = Preclinical pharmacokinetic studies; assay type: in vivo; details: dogs and rats, oral administration
healthy male subjects [4] = assay: Orthostatic hypotension; assay type: in vivo, human

CN1CCC23CCCCC2C1Cc1ccc(C(N)=O)cc13 (stereo not drawn) [ALKS 7119, (9α, 13α)‐17‐methylmorphinan‐3‐carboxamide]
QT intervals (dogs): No changes in QT intervals
Ki (NMDA receptor): 7.44 µM
Adaptive tracking, LSM CFB (healthy male subjects [1]; 3 mg single oral dose): 0.15%
Adaptive tracking, LSM CFB (healthy male subjects [1]; 10 mg single oral dose): 2.4%
Adaptive tracking, LSM CFB (healthy male subjects [1]; 25 mg single oral dose): 0.24%
Adaptive tracking, LSM CFB (healthy male subjects [1]; 50 mg single oral dose): 2.04%
Adaptive tracking, LSM CFB (healthy male subjects [1]; 75 mg single oral dose): 0.25%
Adaptive tracking, LSM CFB (healthy male subjects [1]; 100 mg single oral dose): 1.05%
Adaptive tracking, LSM CFB (healthy male subjects [1]; 125 mg single oral dose): 0.8%
Adaptive tracking, LSM CFB (healthy male subjects [1]; 150 mg single oral dose): 0.65%
Adaptive tracking, LSM CFB (healthy male subjects [1]; 175 mg single oral dose): 0.9%
Adaptive tracking, LSM CFB (healthy male subjects [1]; 200 mg single oral dose): 0.72%
AUC infinite/dose ([2]; 3 mg single oral dose): 33.34
AUClast, mean (SD) ([2]; 3 mg single oral dose): 85.88 (25.56) hr*ng/ml
AUClast, range ([2]; 3 mg single oral dose): 57.37 to 129.02 ng·h/mL
AUC∞, mean (SD) ([2]; 3 mg single oral dose): 100.03 (25.04) hr*ng/ml
AUC∞, range ([2]; 3 mg single oral dose): 73.65 to 140.04 ng·h/mL
Cmax, mean (SD) ([2]; 3 mg single oral dose): 8.33 (2.78) ng/ml
Cmax, range ([2]; 3 mg single oral dose): 5.87 to 13.20 ng/mL
Cmax/dose ([2]; 3 mg single oral dose): 2.78
t1/2, mean (SD) ([2]; 3 mg single oral dose): 6.98(1.16) h
t1/2, range ([2]; 3 mg single oral dose): 5.20 to 8.77 h
tmax, median ([2]; 3 mg single oral dose): 2.02 h
tmax, range ([2]; 3 mg single oral dose): 2.00 to 4.15 h
AUC infinite/dose ([2]; 10 mg single oral dose): 29.54
AUClast, mean (SD) ([2]; 10 mg single oral dose): 272.60 (35.69) hr*ng/ml
AUClast, range ([2]; 10 mg single oral dose): 198.45 to 321.20 ng·h/mL
AUC∞, mean (SD) ([2]; 10 mg single oral dose): 295.38 (32.29) hr*ng/ml
AUC∞, range ([2]; 10 mg single oral dose): 233.76 to 338.34 ng·h/mL
Cmax, mean (SD) ([2]; 10 mg single oral dose): 25.33 (3.91) ng/ml
Cmax, range ([2]; 10 mg single oral dose): 20.40 to 32.30 ng/mL
Cmax/dose ([2]; 10 mg single oral dose): 2.53
t1/2, mean (SD) ([2]; 10 mg single oral dose): 8.51 (0.89) h
t1/2, range ([2]; 10 mg single oral dose): 7.01 to 9.45 h
tmax, median ([2]; 10 mg single oral dose): 2.00 h
tmax, range ([2]; 10 mg single oral dose): 1.00 to 2.00 h
AUC infinite/dose ([2]; 25 mg single oral dose): 29.25
AUClast, mean (SD) ([2]; 25 mg single oral dose): 703.56 (89.80) hr*ng/ml
AUClast, range ([2]; 25 mg single oral dose): 608.46 to 864.96 ng·h/mL
AUC∞, mean (SD) ([2]; 25 mg single oral dose): 731.29 (87.27) hr*ng/ml
AUC∞, range ([2]; 25 mg single oral dose): 640.06 to 883.94 ng·h/mL
Cmax, mean (SD) ([2]; 25 mg single oral dose): 74.51 (16.19) ng/ml
Cmax, range ([2]; 25 mg single oral dose): 51.00 to 93.00 ng/mL
Cmax/dose ([2]; 25 mg single oral dose): 2.98
t1/2, mean (SD) ([2]; 25 mg single oral dose): 7.81 (0.83) h
t1/2, range ([2]; 25 mg single oral dose): 6.78 to 9.41 h
tmax, median ([2]; 25 mg single oral dose): 1.00 h
tmax, range ([2]; 25 mg single oral dose): 1.00 to 2.00 h
AUC infinite/dose ([2]; 50 mg single oral dose): 30.94
AUClast, mean (SD) ([2]; 50 mg single oral dose): 1473.57 (203.53) hr*ng/ml
AUClast, range ([2]; 50 mg single oral dose): 1234.86 to 1780.97 ng·h/mL
AUC∞, mean (SD) ([2]; 50 mg single oral dose): 1547.06 (196.89) hr*ng/ml
AUC∞, range ([2]; 50 mg single oral dose): 1277.55 to 1828.84 ng·h/mL
Cmax, mean (SD) ([2]; 50 mg single oral dose): 140.00 (32.44) ng/ml
Cmax, range ([2]; 50 mg single oral dose): 103.00 to 190.00 ng/mL
Cmax/dose ([2]; 50 mg single oral dose): 2.80
t1/2, mean (SD) ([2]; 50 mg single oral dose): 7.81 (0.69) h
t1/2, range ([2]; 50 mg single oral dose): 6.99 to 8.68 h
tmax, median ([2]; 50 mg single oral dose): 1.53 h
tmax, range ([2]; 50 mg single oral dose): 1.00 to 4.00 h
AUC infinite/dose ([2]; 75 mg single oral dose): 33.98
AUClast, mean (SD) ([2]; 75 mg single oral dose): 2406.33 (373.64) hr*ng/ml
AUClast, range ([2]; 75 mg single oral dose): 1732.82 to 2969.47 ng·h/mL
AUC∞, mean (SD) ([2]; 75 mg single oral dose): 2548.51 (468.23) hr*ng/ml
AUC∞, range ([2]; 75 mg single oral dose): 1772.06 to 3367.86 ng·h/mL
Cmax, mean (SD) ([2]; 75 mg single oral dose): 225.50 (40.59) ng/ml
Cmax, range ([2]; 75 mg single oral dose): 190.00 to 302.00 ng/mL
Cmax/dose ([2]; 75 mg single oral dose): 3.01
t1/2, mean (SD) ([2]; 75 mg single oral dose): 8.42 (1.63) h
t1/2, range ([2]; 75 mg single oral dose): 6.84 to 12.01 h
tmax, median ([2]; 75 mg single oral dose): 1.50 h
tmax, range ([2]; 75 mg single oral dose): 0.50 to 4.00 h
AUC infinite/dose ([2]; 100 mg single oral dose): 31.36
AUClast, mean (SD) ([2]; 100 mg single oral dose): 3027.23 (600.53) hr*ng/ml
AUClast, range ([2]; 100 mg single oral dose): 2340.29 to 4326.23 ng·h/mL
AUC∞, mean (SD) ([2]; 100 mg single oral dose): 3136.45 (634.60) hr*ng/ml
AUC∞, range ([2]; 100 mg single oral dose): 2418.74 to 4525.46 ng·h/mL
Cmax, mean (SD) ([2]; 100 mg single oral dose): 307.63 (75.28) ng/ml
Cmax, range ([2]; 100 mg single oral dose): 224.00 to 465.00 ng/mL
Cmax/dose ([2]; 100 mg single oral dose): 3.08
t1/2, mean (SD) ([2]; 100 mg single oral dose): 7.63 (0.93) h
t1/2, range ([2]; 100 mg single oral dose): 6.36 to 8.84 h
tmax, median ([2]; 100 mg single oral dose): 1.50 h
tmax, range ([2]; 100 mg single oral dose): 1.00 to 4.08 h
AUC infinite/dose ([2]; 125 mg single oral dose): 33.50
AUClast, mean (SD) ([2]; 125 mg single oral dose): 4059.17 (809.98) hr*ng/ml
AUClast, range ([2]; 125 mg single oral dose): 3120.58 to 5579.28 ng·h/mL
AUC∞, mean (SD) ([2]; 125 mg single oral dose): 4187.59 (840.18) hr*ng/ml
AUC∞, range ([2]; 125 mg single oral dose): 3188.91 to 5732.16 ng·h/mL
Cmax, range ([2]; 125 mg single oral dose): 315.00 to 745.00 ng/mL
Cmax/dose ([2]; 125 mg single oral dose): 3.58
t1/2, mean (SD) ([2]; 125 mg single oral dose): 7.26 (0.99) h
t1/2, range ([2]; 125 mg single oral dose): 6.06 to 8.72 h
tmax, median ([2]; 125 mg single oral dose): 2.00 h
tmax, range ([2]; 125 mg single oral dose): 2.00 to 4.00 h
AUC infinite/dose ([2]; 150 mg single oral dose): 30.22
AUClast, mean (SD) ([2]; 150 mg single oral dose): 4361.53 (782.96) hr*ng/ml
AUClast, range ([2]; 150 mg single oral dose): 3622.31 to 6015.06 ng·h/mL
AUC∞, mean (SD) ([2]; 150 mg single oral dose): 4533.66 (862.77) hr*ng/ml
AUC∞, range ([2]; 150 mg single oral dose): 3790.65 to 6362.63 ng·h/mL
Cmax, mean (SD) ([2]; 150 mg single oral dose): 413.38 (65.38) ng/ml
Cmax, range ([2]; 150 mg single oral dose): 314.00 to 540.00 ng/mL
Cmax/dose ([2]; 150 mg single oral dose): 2.76
t1/2, mean (SD) ([2]; 150 mg single oral dose): 7.53 (0.88) h
t1/2, range ([2]; 150 mg single oral dose): 6.10 to 8.51 h
tmax, median ([2]; 150 mg single oral dose): 2.00 h
tmax, range ([2]; 150 mg single oral dose): 1.00 to 4.00 h
AUC infinite/dose ([2]; 175 mg single oral dose): 34.02
AUClast, mean (SD) ([2]; 175 mg single oral dose): 5754.94 (1013.23) hr*ng/ml
AUClast, range ([2]; 175 mg single oral dose): 4681.45 to 7356.86 ng·h/mL
AUC∞, mean (SD) ([2]; 175 mg single oral dose): 5954.09 (1047.00) hr*ng/ml
AUC∞, range ([2]; 175 mg single oral dose): 4820.27 to 7488.93 ng·h/mL
Cmax, mean (SD) ([2]; 175 mg single oral dose): 660.63 (167.66) ng/ml
Cmax, range ([2]; 175 mg single oral dose): 451.00 to 893.00 ng/mL
Cmax/dose ([2]; 175 mg single oral dose): 3.78
t1/2, mean (SD) ([2]; 175 mg single oral dose): 7.48 (0.87) h
t1/2, range ([2]; 175 mg single oral dose): 5.91 to 8.83 h
tmax, median ([2]; 175 mg single oral dose): 2.01 h
tmax, range ([2]; 175 mg single oral dose): 1.02 to 4.00 h
AUC infinite/dose ([2]; 200 mg single oral dose): 33.61
AUClast, mean (SD) ([2]; 200 mg single oral dose): 6490.47 (1144.87) hr*ng/ml
AUClast, range ([2]; 200 mg single oral dose): 5120.43 to 8737.25 ng·h/mL
AUC∞, mean (SD) ([2]; 200 mg single oral dose): 6721.82 (1227.19) hr*ng/ml
AUC∞, range ([2]; 200 mg single oral dose): 5273.49 to 9126.15 ng·h/mL
Cmax, mean (SD) ([2]; 200 mg single oral dose): 656.00 (104.74) ng/ml
Cmax, range ([2]; 200 mg single oral dose): 491.00 to 795.00 ng/mL
Cmax/dose ([2]; 200 mg single oral dose): 3.28
t1/2, mean (SD) ([2]; 200 mg single oral dose): 7.35 (0.58) h
t1/2, range ([2]; 200 mg single oral dose): 6.72 to 8.33 h
tmax, median ([2]; 200 mg single oral dose): 3.00 h
tmax, range ([2]; 200 mg single oral dose): 1.00 to 4.00 h
median time to maximum plasma concentration (tmax) [3]: 0.5 h
Incidence of orthostatic hypotension (healthy male subjects [4]; 200 mg dosing group, three subjects): 37.5%
Incidence of orthostatic hypotension (healthy male subjects [4]; all ALKS 7119 dose groups (placebo 15%)): 17.5%

From article PMC9302689 (British Journal of Clinical Pharmacology, 2022)
